From ChEMBL document CHEMBL1122658, “Amnesia-reversal activity of a series of N-[(disubstituted-amino)alkyl] -2-oxo-1-pyrrolidineacetamides, including pramiracetam” (1984)
Several values for one entry are separate records, joined by “and”; a condition that tells them apart may be missing. Identical values can stand only once.

Columns and labels:
[1] = test system: Mus musculus; experiment: Ability to reverse electroconvulsive shock induced amnesia in mice, after administering intraperitoneally at a dose of 5 mg/kg; type: functional; details: route intraperitoneal
How it was run: (§1)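 Male CF-1 mice (20-25 g), five groups of 20, trained in one trial on step-through inhibitory avoidance (darkened chamber). ECS given 2 h after training. Test drug or vehicle placebo injected ip 2 h after ECS, 1 h before retention test. Entry into box within 60 s scored as amnesia. % reversal = (drug − base-line ECS+placebo)/(ceiling no-ECS+placebo − base-line) ×100.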

[2] = test system: Mus musculus; experiment: Ability to reverse electroconvulsive shock induced amnesia in mice, after administering intraperitoneally at a dose of 2.5 mg/kg; type: functional; details: route intraperitoneal; how it was run: as §1
[3] = test system: Mus musculus; experiment: Compound was evaluated for the ability to reverse electroconvulsive shock (ECS) induced amnesia in mice, after administering intraperitoneally, at a dose of 10 mg/kg; type: functional; details: route intraperitoneal; how it was run: as §1
[4] = test system: Mus musculus; experiment: Ability to reverse electroconvulsive shock induced amnesia in mice, after administering intraperitoneally at a dose of 20 mg/kg; type: functional; details: route intraperitoneal; how it was run: as §1
[5] = test system: Mus musculus; experiment: Compound was evaluated for the ability to reverse electroconvulsive shock (ECS) induced amnesia in mice, after administering intraperitoneally, at a dose of 40 mg/kg; type: functional; details: route intraperitoneal; how it was run: as §1
[6] = test system: Mus musculus; experiment: Compound was evaluated for the ability to reverse electroconvulsive shock (ECS) induced amnesia in mice, after administering intraperitoneally, at a dose of 5 mg/kg; type: functional; details: route intraperitoneal; how it was run: as §1
[7] = test system: Mus musculus; experiment: Ability to reverse electroconvulsive shock (ECS) induced amnesia in mice, after administering intraperitoneally, at a dose of 80 mg/kg; type: functional; details: route intraperitoneal; how it was run: as §1
[8] = test system: Mus musculus; experiment: Ability to reverse electroconvulsive shock (ECS) induced amnesia in mice, after administering intraperitoneally, at a dose of 80.0 mg/kg; type: functional; details: route intraperitoneal; how it was run: as §1
[9] = test system: Mus musculus; experiment: Ability to reverse electroconvulsive shock (ECS) induced amnesia in mice, after administering intraperitoneally, at a dose of 160 mg/kg; type: functional; details: route intraperitoneal; how it was run: as §1
[10] = test system: Mus musculus; experiment: Ability to reverse electroconvulsive shock induced amnesia in mice, after administering intraperitoneally at a dose of 20.0 mg/kg; type: functional; details: route intraperitoneal; how it was run: as §1
[11] = test system: Mus musculus; experiment: Compound was evaluated for the ability to reverse electroconvulsive shock (ECS) induced amnesia in mice, after administering intraperitoneally, at a dose of 320 mg/kg; type: functional; details: route intraperitoneal; how it was run: as §1
[12] = test system: Mus musculus; experiment: Ability to reverse electroconvulsive shock (ECS) induced amnesia in mice, after administering intraperitoneally, at a dose of 0.31 mg/kg; type: functional; details: route intraperitoneal; how it was run: as §1
[13] = test system: Mus musculus; experiment: Ability to reverse electroconvulsive shock (ECS) induced amnesia in mice, after administering intraperitoneally, at a dose of 5 mg/kg; type: functional; details: route intraperitoneal; how it was run: as §1
[14] = test system: Mus musculus; experiment: Ability to reverse electroconvulsive shock (ECS) induced amnesia in mice, after administering intraperitoneally, at a dose of 0.63 mg/kg; type: functional; details: route intraperitoneal; how it was run: as §1
[15] = test system: Mus musculus; experiment: Ability to reverse electroconvulsive shock induced amnesia in mice, after administering intraperitoneally at a dose of 1.25 mg/kg; type: functional; details: route intraperitoneal; how it was run: as §1
[16] = test system: Mus musculus; experiment: Compound was evaluated for the ability to reverse electroconvulsive shock (ECS) induced amnesia in mice, after administering intraperitoneally, at a dose of 80.0 mg/kg; 18 of 20 mice died at this dose; type: functional; details: route intraperitoneal; how it was run: as §1
[17] = test system: Mus musculus; experiment: Ability to reverse electroconvulsive shock (ECS) induced amnesia in mice, after administering intraperitoneally, at a dose of 10.0 mg/kg; type: functional; details: route intraperitoneal; how it was run: as §1
[18] = test system: Mus musculus; experiment: Compound was evaluated for the ability to reverse electroconvulsive shock (ECS) induced amnesia in mice, after administering intraperitoneally, at a dose of 40.0 mg/kg; type: functional; details: route intraperitoneal; how it was run: as §1
[19] = test system: Mus musculus; experiment: Compound was evaluated for the ability to reverse electroconvulsive shock (ECS) induced amnesia in mice, after administering intraperitoneally, at a dose of 320.0 mg/kg; 18 of 20 mice died at this dose before completion of the test; type: functional, organism-based; parameters: dose 320 mg/kg; how it was run: as §1
[20] = test system: Mus musculus; experiment: Compound was evaluated for the ability to reverse electroconvulsive shock (ECS) induced amnesia in mice, after administering intraperitoneally, at a dose of […] mg/kg; type: functional; how it was run: as §1

C1CCc2nnnn2CC1 [PENTYLENETETRAZOL]
Amnesia reversal [1]: 20%
Amnesia reversal [2]: 15%
Amnesia reversal [3]: 10%
Amnesia reversal [4]: 15%
Amnesia reversal [5]: 15%

CC1CCCC(C)N1CCCNC(=O)CN1CCC(c2ccccc2)C1=O (configuration not stated)
Amnesia reversal [6]: 50%
Amnesia reversal [7]: 0%
Amnesia reversal [4]: 67%

O=C(CN1CCCC1=O)NCCCN1CCOCC1
Amnesia reversal [1]: 0%
Amnesia reversal [8]: 58%
Amnesia reversal [9]: 54%
Amnesia reversal [10]: 17%
Amnesia reversal [11]: 15%

Cn1c(=O)c2c(ncn2C)n(C)c1=O [CAFFEINE]
Amnesia reversal [12]: 10%
Amnesia reversal [2]: 10%
Amnesia reversal [13]: 0%
Amnesia reversal [14]: 5%
Amnesia reversal [15]: 0%

CCC1(C)CC(=O)NC1=O (configuration not stated) [ETHOSUXIMIDE]
Amnesia reversal [9]: 10%
Amnesia reversal [7]: 10%
Amnesia reversal [3]: 15%
Amnesia reversal [4]: 12%
Amnesia reversal [5]: 10%

NC(=O)CN1CCCC1=O [PIRACETAM]
Amnesia reversal [6]: 15%
Amnesia reversal [13]: 10%
Amnesia reversal ([7]; 80 mg/kg): 15% and 10%
Amnesia reversal [4]: 20%

CCC1CCC(=O)N1CC(=O)NCCCN1C(C)CCCC1C (configuration not stated)
Amnesia reversal [2]: 50%
Amnesia reversal [13]: 50%
Amnesia reversal [10]: 42%
Amnesia reversal [15]: 20%
Amnesia reversal [16]: 42%

CC(C)CN(CCNC(=O)CN1CCCC1=O)CC(C)C
Amnesia reversal [1]: 54%
Amnesia reversal [8]: 15%
Amnesia reversal [2]: 33%
Amnesia reversal [17]: 25%
Amnesia reversal [10]: 25%
Amnesia reversal [15]: 25%

CCC1CCC(=O)N1CC(=O)NCCN(C(C)C)C(C)C (configuration not stated)
Amnesia reversal [1]: 58%
Amnesia reversal [2]: 58%
Amnesia reversal [17]: 60%
Amnesia reversal [10]: 17%
Amnesia reversal [14]: 20%
Amnesia reversal [15]: 20%

[Cl-].[Li+] [CHLOROLITHIUM]
Amnesia reversal [1]: 15%
Amnesia reversal [2]: 15%
Amnesia reversal [17]: 30%
Amnesia reversal [10]: 25%
Amnesia reversal [7]: 20%
Amnesia reversal [14]: 15%
Amnesia reversal [15]: 10%
Amnesia reversal [5]: 30%

NC1=NC(=O)C(c2ccccc2)O1 (configuration not stated) [PEMOLINE]
Amnesia reversal [2]: 20%
Amnesia reversal [13]: 20%
Amnesia reversal [3]: 56%
Amnesia reversal [4]: 44%
Amnesia reversal [18]: 56%

N[C@@H]1C[C@H]1c1ccccc1.N[C@H]1C[C@@H]1c1ccccc1 [TRANYLCYPROMINE]
Amnesia reversal [1]: 15%
Amnesia reversal [2]: 5%
Amnesia reversal [17]: 10%
Amnesia reversal [15]: 10%

CC1CCCC(C)N1CCCCNC(=O)CN1CCCC1=O (configuration not stated)
Amnesia reversal [1]: 50%
Amnesia reversal [9]: 60%
Amnesia reversal [7]: 100%
Amnesia reversal [19]: 18 of 20 mice died at this dose before completion of the test
Amnesia reversal [4]: 60%

CC(C)(CNC(=O)CN1CCCC1=O)N1CCCCC1
Amnesia reversal [1]: 18%
Amnesia reversal [8]: 55%
Amnesia reversal [9]: 45%
Amnesia reversal [10]: 27%
Amnesia reversal [11]: 27%
Amnesia reversal [5]: 73%

CN(C)CCCN1c2ccccc2CCc2ccccc21 [IMIPRAMINE]
Amnesia reversal [1]: 10%
Amnesia reversal [3]: 10%
Amnesia reversal [4]: 5%
Amnesia reversal [18]: 15%

COC(=O)C(c1ccccc1)C1CCCCN1 (configuration not stated) [METHYLPHENIDATE]
Amnesia reversal [1]: 15%
Amnesia reversal [2]: 10%
Amnesia reversal [17]: 10%
Amnesia reversal [10]: 15%
Amnesia reversal [15]: 15%

CC1CCCCN1CCCNC(=O)CN1CCCC1=O (configuration not stated)
Amnesia reversal [1]: 33%
Amnesia reversal [8]: 17%
Amnesia reversal [20]: 10%
Amnesia reversal [10]: 33%
Amnesia reversal [14]: 0%
Amnesia reversal [15]: 0%
